# Measurements: ChEMBL document CHEMBL4152343, “Design, Synthesis, and Pharmacological Evaluation of Second-Generation Tetrahydroisoquinoline-Based CXCR4 Antagonists with Favorable ADME Properties” (J Med Chem, 2018)
# What was measured:
# Cytochrome P450 2D6 = Cytochrome P450 2D6 (Homo sapiens, UniProt P10635); assay: Inhibition of recombinant human CYP2D6 expressed in insect cells microsomes using AMMC as substrate preincubated for 30 mins followed by NADP addition and measured after 45 mins by fluorescence analysis; assay type: ADME
# Cytochrome P450 2D6, sequence (P10635 whole entry): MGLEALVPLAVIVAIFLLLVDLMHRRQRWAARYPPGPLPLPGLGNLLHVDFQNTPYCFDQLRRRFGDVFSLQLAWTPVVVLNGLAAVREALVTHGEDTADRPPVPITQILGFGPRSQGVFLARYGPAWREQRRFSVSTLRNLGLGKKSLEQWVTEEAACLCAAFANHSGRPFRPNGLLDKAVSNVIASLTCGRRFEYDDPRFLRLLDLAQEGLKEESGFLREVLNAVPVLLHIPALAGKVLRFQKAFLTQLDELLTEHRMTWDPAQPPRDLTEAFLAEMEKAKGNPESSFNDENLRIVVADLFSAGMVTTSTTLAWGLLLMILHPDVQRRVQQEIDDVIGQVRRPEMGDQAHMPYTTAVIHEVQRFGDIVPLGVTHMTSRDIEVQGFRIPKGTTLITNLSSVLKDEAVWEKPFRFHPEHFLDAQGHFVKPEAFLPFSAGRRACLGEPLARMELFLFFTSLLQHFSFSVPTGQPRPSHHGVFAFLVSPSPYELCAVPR
# [1] = Metabolic stability in human liver microsomes assessed as parent compound remaining after 10 mins by LC-MS/MS analysis; assay type: ADME, microsome; details: read-out: Stability
# Outline: (§1)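 Compound depletion measured by LC/MS/MS after 10 min at 37 °C in liver microsome preparations (CYP450 and other NADP-dependent enzymes). Values are % of compound remaining; duplicates in a single experiment.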
# [2] = Permeability of compound at pH 7.4 by PAMPA; assay type: ADME; details: read-out: permeability
# Outline: (§2)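 Compound from 10 mM DMSO stock diluted 1:100 to 100 µM (1% DMSO) in pH 7.4 or pH 5.5 donor buffer, then filtered. Lipid-coated filter membrane with pH 7.4 acceptor buffer; incubated 4 h at room temperature. UV plate reading gives Pc. Duplicates in two independent experiments unless noted.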
# [3] = biological target: T1, C-X-C chemokine receptor type 4 (Homo sapiens, UniProt P61073); assay: Agonist activity at CXCR4 in human CCRF-CEM cells assessed as induction of calcium release incubated for 25 mins by calcium flux assay; assay type: functional, cell-based
# T1 sequence (P61073 whole entry): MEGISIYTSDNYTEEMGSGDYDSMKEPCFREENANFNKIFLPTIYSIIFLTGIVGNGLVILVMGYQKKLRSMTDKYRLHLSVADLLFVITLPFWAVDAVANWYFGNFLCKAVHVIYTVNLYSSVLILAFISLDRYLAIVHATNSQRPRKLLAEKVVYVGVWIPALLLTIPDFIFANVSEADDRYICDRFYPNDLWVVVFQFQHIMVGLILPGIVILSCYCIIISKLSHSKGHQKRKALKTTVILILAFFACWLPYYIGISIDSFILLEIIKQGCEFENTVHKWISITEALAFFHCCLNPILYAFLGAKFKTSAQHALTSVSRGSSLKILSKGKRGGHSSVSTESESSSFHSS
# Outline: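 CCRF-CEM T lymphoblasts (endogenous CXCR4) in HBSS/20 mM HEPES/0.1% fatty-acid-free BSA, 40,000 cells/well, dye-loaded 30 min at 37°C, then 15 min at room temperature. Compounds added at final 25,000–0.423 nM (0.5% DMSO) and calcium flux read by FDSS for 90 s.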
# [4] = biological target: Muscarinic acetylcholine receptor; assay: Antagonist activity at mAChR in human CCRF-CEM cells assessed as inhibition of acetylcholine-induced calcium release preincubated for 25 mins followed by acetylcholine stimulation and measured for 90 secs by calcium flux assay; assay type: functional, cell-based
# Outline: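 Endogenous muscarinic receptors in CCRF-CEM cells (HBSS/HEPES/BSA buffer, 40,000 cells/well, dye-loaded 30 min at 37°C). Calcium flux recorded 90 s by FDSS. IC50 by 4-parameter logistic fit against an internal control compound; duplicate wells, single experiment.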
# [5] = Metabolic stability in mouse liver microsomes assessed as parent compound remaining after 10 mins by LC-MS/MS analysis; assay type: ADME, microsome; details: read-out: Stability; outline: as §1
# Cytochrome P450 3A4 = Cytochrome P450 3A4 (Homo sapiens, UniProt P08684); assay: Inhibition of human CYP3A4; assay type: ADME
# Cytochrome P450 3A4, sequence (P08684 whole entry): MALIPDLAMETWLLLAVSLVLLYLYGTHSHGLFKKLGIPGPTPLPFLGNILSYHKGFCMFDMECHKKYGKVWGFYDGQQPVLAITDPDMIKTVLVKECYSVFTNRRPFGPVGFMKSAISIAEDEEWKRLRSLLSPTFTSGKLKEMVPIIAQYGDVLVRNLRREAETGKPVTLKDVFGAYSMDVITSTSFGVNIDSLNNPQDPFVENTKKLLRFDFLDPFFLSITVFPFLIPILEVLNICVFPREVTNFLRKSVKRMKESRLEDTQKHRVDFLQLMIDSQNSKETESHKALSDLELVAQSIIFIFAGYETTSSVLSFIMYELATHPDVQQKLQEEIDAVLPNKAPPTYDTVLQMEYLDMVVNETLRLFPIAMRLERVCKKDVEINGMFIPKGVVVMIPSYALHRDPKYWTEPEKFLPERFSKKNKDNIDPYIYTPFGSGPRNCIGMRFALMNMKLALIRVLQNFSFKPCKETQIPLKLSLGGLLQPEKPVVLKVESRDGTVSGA
# [6] = biological target: T1, C-X-C chemokine receptor type 4; assay: Antagonist activity at CXCR4 in human CCRF-CEM cells assessed as inhibition of SDF-1alpha-induced calcium release preincubated for 25 mins followed by SDF-1alpha stimulation and measured for 90 secs by calcium flux assay; assay type: functional, cell-based
# [7] = biological target: Voltage-gated L-type calcium channel (Homo sapiens, UniProt Q13936+Q13698+Q01668+O60840); assay: Antagonist activity at L-type calcium channel (unknown origin); assay type: protein assay
# [8] = biological target: Voltage-gated inwardly rectifying potassium channel KCNH2 (Homo sapiens, UniProt Q12809); assay: Displacement of [3H]astemizole from human ERG expressed in HEK cell membranes
# Voltage-gated inwardly rectifying potassium channel KCNH2, sequence (Q12809 whole entry): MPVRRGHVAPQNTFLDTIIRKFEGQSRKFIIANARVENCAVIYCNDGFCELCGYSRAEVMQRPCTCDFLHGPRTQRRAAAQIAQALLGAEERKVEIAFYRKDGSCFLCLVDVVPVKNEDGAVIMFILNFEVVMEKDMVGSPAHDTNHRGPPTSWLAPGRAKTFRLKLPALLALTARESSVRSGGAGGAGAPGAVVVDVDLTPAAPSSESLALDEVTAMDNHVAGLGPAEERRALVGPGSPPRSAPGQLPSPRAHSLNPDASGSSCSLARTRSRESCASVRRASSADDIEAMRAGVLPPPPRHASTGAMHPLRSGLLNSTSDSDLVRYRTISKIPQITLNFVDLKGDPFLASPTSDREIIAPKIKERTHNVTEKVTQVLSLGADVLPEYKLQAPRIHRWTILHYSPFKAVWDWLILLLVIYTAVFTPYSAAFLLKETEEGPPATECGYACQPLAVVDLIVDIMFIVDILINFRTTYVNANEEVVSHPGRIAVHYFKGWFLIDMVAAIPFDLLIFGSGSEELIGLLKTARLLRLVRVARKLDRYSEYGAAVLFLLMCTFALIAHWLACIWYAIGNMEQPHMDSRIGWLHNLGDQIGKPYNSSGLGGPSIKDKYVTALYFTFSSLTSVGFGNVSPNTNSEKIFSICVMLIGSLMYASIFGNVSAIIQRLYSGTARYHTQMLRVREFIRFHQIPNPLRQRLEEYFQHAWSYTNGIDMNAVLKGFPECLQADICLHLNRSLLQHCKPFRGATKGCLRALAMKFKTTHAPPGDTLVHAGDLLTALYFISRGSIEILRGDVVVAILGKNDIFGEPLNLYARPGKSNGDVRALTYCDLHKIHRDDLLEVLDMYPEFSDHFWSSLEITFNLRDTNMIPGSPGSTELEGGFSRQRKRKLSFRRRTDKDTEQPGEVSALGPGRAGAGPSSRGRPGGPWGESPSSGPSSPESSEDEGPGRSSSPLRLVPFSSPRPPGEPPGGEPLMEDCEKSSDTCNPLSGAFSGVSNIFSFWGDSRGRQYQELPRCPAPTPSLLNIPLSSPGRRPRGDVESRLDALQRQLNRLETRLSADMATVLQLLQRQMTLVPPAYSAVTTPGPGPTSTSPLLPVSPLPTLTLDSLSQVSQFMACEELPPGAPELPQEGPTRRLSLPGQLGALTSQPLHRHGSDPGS
# Outline: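 Binding assay measuring [3H]astemizole displacement in HEK membranes overexpressing hKv11.1.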
# [9] = Permeability of compound at pH 5.5 by PAMPA; assay type: ADME; details: read-out: permeability; outline: as §2
# Homo sapiens = organism: Homo sapiens; assay: Selectivity index, ratio of IC50 for antagonist activity at mAChR in human CCRF-CEM cells to IC50 for antagonist activity at CXCR4 in human CCRF-CEM cells; assay type: cell-based
SMILES,IC50 (Cytochrome P450 2D6) [µM],remaining at 10 min [1] [%],Papp [2] [×10⁻⁶ cm/s],EC50 [3] [µM],IC50 [4] [µM],remaining at 10 min [5] [%],IC50 (Cytochrome P450 3A4) [µM],IC50 [6] [µM],Papp [9] [×10⁻⁶ cm/s],IC50 [7] [µM],IC50 [8] [µM],Ratio IC50 (Homo sapiens)
CN(C[C@H]1Cc2c(cccc2N2CCN(c3cccc(C(F)(F)F)c3)CC2)CN1)[C@H]1CCCc2cccnc21,6.48,90.3,14.1,> 30,9.25,72.3,2.21,> 16.7,–,–,–,–
CN(C[C@H]1Cc2c(cccc2N2CCNCC2)CN1)[C@H]1CCCc2cccnc21,> 20,99.7,–,> 30,7.18,19.9,> 20,0.00608,–,> 80,20.3,–
CN(C[C@H]1Cc2c(cccc2N2CCN(c3ccccn3)CC2)CN1)[C@H]1CCCc2cccnc21,2.52,27.4,–,> 30,1.98,46.1,3.16,0.0179,12.9,–,–,–
CN(C[C@H]1Cc2c(cccc2N2CCN(Cc3ccccn3)CC2)CN1)[C@H]1CCCc2cccnc21,11,4.2,–,> 30,10.8,40.4,6.79,0.00447,8.2,–,–,–
CN(C[C@H]1Cc2c(cccc2N2CCN(c3ncccn3)CC2)CN1)[C@H]1CCCc2cccnc21,0.508,35.5,–,> 30,0.887,35.1,3.35,0.0307,36,–,–,–
CN1CCN(c2cccc3c2C[C@H](CN(C)[C@H]2CCCc4cccnc42)N(C)C3)CC1,> 20,83.3,36.4,> 30,> 16.7,41.7,> 20,0.171,–,–,–,–
CN(C[C@@H]1Cc2c(cccc2N2CCNCC2)CN1)[C@H]1CCCc2cccnc21,> 20,94.2,0.4,> 30,2.1,54.6,> 20,0.313,–,–,–,–
CN(C[C@H]1Cc2c(cccc2N2CCN3CCC[C@@H]3C2)CN1)[C@H]1CCCc2cccnc21,> 20,52.2,74,> 30,26.1,36.7,> 20,0.00359,–,–,–,> 5000

# More lines, main results first:
IC50 (Cytochrome P450 2D6) [µM],remaining at 10 min [1] [%],Papp [2] [×10⁻⁶ cm/s],EC50 [3] [µM],IC50 [4] [µM],remaining at 10 min [5] [%],IC50 (Cytochrome P450 3A4) [µM],IC50 [6] [µM],Papp [9] [×10⁻⁶ cm/s],SMILES,IC50 [7] [µM],IC50 [8] [µM],Ratio IC50 (Homo sapiens)
> 20,79.1,7.5,> 30,8.6,53.8,> 20,0.0148,–,CCN(C[C@H]1Cc2c(cccc2N2CCNCC2)CN1)[C@H]1CCCc2cccnc21,–,–,–
12,100,2.65,> 30,3.16,87.4,> 20,0.0322,–,CCCN(C[C@H]1Cc2c(cccc2N2CCNCC2)CN1)[C@H]1CCCc2cccnc21,–,–,–
8.13,56.6,14.3,> 30,> 16.7,15.1,> 20,0.0169,–,CC(C)N1CCN(c2cccc3c2C[C@H](CN(C)[C@H]2CCCc4cccnc42)NC3)CC1,–,–,–
> 20,100,3.9,> 30,> 33.3,85.6,> 20,0.061,–,C[C@@H]1CN(c2cccc3c2C[C@H](CN(C)[C@H]2CCCc4cccnc42)NC3)C[C@H](C)N1,–,–,–
> 20,94.4,1.1,> 30,> 33.3,60.3,> 20,0.195,–,OCCN(C[C@H]1Cc2c(cccc2N2CCNCC2)CN1)[C@H]1CCCc2cccnc21,–,–,–
> 20,0,20.5,> 30,> 33.3,18.8,> 20,0.0138,–,CCN1CCN(c2cccc3c2C[C@H](CN(C)[C@H]2CCCc4cccnc42)NC3)CC1,–,–,–
14.2,90.3,0.1,> 30,5.6,83.7,> 20,0.154,–,COCCN(C[C@H]1Cc2c(cccc2N2CCNCC2)CN1)[C@H]1CCCc2cccnc21,–,–,–
> 20,75,1.6,> 30,8.34,91,> 20,0.364,–,CC(C)N(C[C@H]1Cc2c(cccc2N2CCNCC2)CN1)[C@H]1CCCc2cccnc21,–,–,–
6.09,15.5,26.5,> 30,> 33.3,7,4.23,0.0235,–,CN(C[C@H]1Cc2c(cccc2N2CCN(C3CC3)CC2)CN1)[C@H]1CCCc2cccnc21,–,–,–
5.72,81.6,0.9,> 30,> 33.3,85.6,1.78,0.715,–,c1cnc2c(c1)CCC[C@@H]2N(CC1CCCCC1)C[C@H]1Cc2c(cccc2N2CCNCC2)CN1,–,–,–
